Test results: ChEMBL document CHEMBL5712886, “Discovery and Characterization of GSK2801, a Selective Chemical Probe for the Bromodomains BAZ2A and BAZ2B” (J Med Chem, 2016)
Activity calls are given as the source filed them. The calls are words filed in the database; no cut-off is given here.

Legend:
[1] = biological target: Nuclear body protein SP140 (Homo sapiens) (UniProt Q13342); test: Binding affinity to biotinylated SP140 (unknown origin) expressed in Escherichia coli at 0.2 to 1 uM by Biolayer Interferometric analysis; conditions: dose 0.2-1 µM
Summary of the method: (§1)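 Bromodomains carrying a BirA biotin ligase targeting sequence, coexpressed with BirA in bacteria to give homogeneous in vivo biotin labelling, checked by mass spectrometry. Biotinylated proteins probed by biolayer interferometry with compound at two concentrations, 0.2 and 1.0 μM.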

[2] = biological target: Transcription intermediary factor 1-beta (Homo sapiens) (UniProt Q13263); test: Binding affinity to biotinylated TRIM28 (unknown origin) expressed in Escherichia coli at 0.2 to 1 uM by Biolayer Interferometric analysis; conditions: dose 0.2-1 µM; summary of the method: as §1
[3] = biological target: Nucleosome-remodeling factor subunit BPTF (Homo sapiens) (UniProt Q12830); test: Binding affinity to biotinylated FALZ (unknown origin) expressed in Escherichia coli at 0.2 to 1 uM by Biolayer Interferometric analysis; conditions: dose 0.2-1 µM; summary of the method: as §1
[4] = biological target: Chromatin remodeling regulator CECR2 (Homo sapiens) (UniProt Q9BXF3); test: Binding affinity to biotinylated CECR2 (unknown origin) expressed in Escherichia coli at 0.2 to 1 uM by Biolayer Interferometric analysis; conditions: dose 0.2-1 µM; summary of the method: as §1
[5] = biological target: Bromodomain-containing protein 2 (Homo sapiens) (UniProt P25440); test: Binding affinity to biotinylated BRD2 bromodomain-1 (unknown origin) expressed in Escherichia coli at 0.2 to 1 uM by Biolayer Interferometric analysis; conditions: dose 0.2-1 µM; summary of the method: as §1
[6] = biological target: Histone acetyltransferase KAT2A (Homo sapiens) (UniProt Q92830); test: Binding affinity to biotinylated GCN5L2 (unknown origin) expressed in Escherichia coli at 0.2 to 1 uM by Biolayer Interferometric analysis; conditions: dose 0.2-1 µM; summary of the method: as §1
[7] = biological target: Protein polybromo-1 (Homo sapiens) (UniProt Q86U86); test: Binding affinity to biotinylated PB1 bromodomain-2 (unknown origin) expressed in Escherichia coli at 0.2 to 1 uM by Biolayer Interferometric analysis; conditions: dose 0.2-1 µM; summary of the method: as §1
[8] = biological target: Bromodomain-containing protein 7 (Homo sapiens) (UniProt Q9NPI1); test: Binding affinity to biotinylated BRD7 (unknown origin) expressed in Escherichia coli at 0.2 to 1 uM by Biolayer Interferometric analysis; conditions: dose 0.2-1 µM; summary of the method: as §1
[9] = biological target: SWI/SNF-related matrix-associated actin-dependent regulator of chromatin subfamily A member 4 (Homo sapiens, UniProt P51532); test: Binding affinity to SMARCA4 in human HUT78 cell extract using GSK2801 affinity matrix by chemoproteomic competition binding assay; assay type: cell-free
[10] = biological target: Histone acetyltransferase KAT2B (Homo sapiens) (UniProt Q92831); test: Binding affinity to biotinylated PCAF (unknown origin) expressed in Escherichia coli at 0.2 to 1 uM by Biolayer Interferometric analysis; conditions: dose 0.2-1 µM; summary of the method: as §1
[11] = biological target: ATPase family AAA domain-containing protein 2 (Homo sapiens) (UniProt Q6PL18); test: Binding affinity to biotinylated ATAD2 (unknown origin) expressed in Escherichia coli at 0.2 to 1 uM by Biolayer Interferometric analysis; conditions: dose 0.2-1 µM; summary of the method: as §1
[12] = biological target: Bromodomain testis-specific protein (Homo sapiens) (UniProt Q58F21); test: Binding affinity to biotinylated BRDT bromodomain-1 (unknown origin) expressed in Escherichia coli at 0.2 to 1 uM by Biolayer Interferometric analysis; conditions: dose 0.2-1 µM; summary of the method: as §1
[13] = biological target: Bromodomain-containing protein 4 (Homo sapiens) (UniProt O60885); test: Binding affinity to biotinylated BRD4 bromodomain-1 (unknown origin) expressed in Escherichia coli at 0.2 to 1 uM by Biolayer Interferometric analysis; conditions: dose 0.2-1 µM; summary of the method: as §1
[14] = biological target: Transcription initiation factor TFIID subunit 1 (Homo sapiens) (UniProt P21675); test: Binding affinity to biotinylated TAF1 bromodomain-1 (unknown origin) expressed in Escherichia coli at 0.2 to 1 uM by Biolayer Interferometric analysis; conditions: dose 0.2-1 µM; summary of the method: as §1
[15] = biological target: ATPase family AAA domain-containing protein 2B (Homo sapiens) (UniProt Q9ULI0); test: Binding affinity to biotinylated KIAA1240 (unknown origin) expressed in Escherichia coli at 0.2 to 1 uM by Biolayer Interferometric analysis; conditions: dose 0.2-1 µM; summary of the method: as §1
[16] = biological target: Bromodomain adjacent to zinc finger domain protein 2B (Homo sapiens) (UniProt Q9UIF8); test: Binding affinity to BAZ2B in human HuT78 cell extract up to 50 uM using GSK2801 affinity matrix by chemoproteomic competition binding assay; assay type: cell-free
[17] = biological target: Histone acetyltransferase p300 (Homo sapiens) (UniProt Q09472); test: Binding affinity to biotinylated EP300 (unknown origin) expressed in Escherichia coli at 0.2 to 1 uM by Biolayer Interferometric analysis; conditions: dose 0.2-1 µM; summary of the method: as §1
[18] = biological target: Bromodomain-containing protein 4 (Homo sapiens) (UniProt O60885); test: Binding affinity to biotinylated BRD4 bromodomain-2 (unknown origin) expressed in Escherichia coli at 0.2 to 1 uM by Biolayer Interferometric analysis; conditions: dose 0.2-1 µM; summary of the method: as §1
[19] = biological target: Bromodomain-containing protein 3 (Homo sapiens) (UniProt Q15059); test: Binding affinity to biotinylated BRD3 bromodomain-2 (unknown origin) expressed in Escherichia coli at 0.2 to 1 uM by Biolayer Interferometric analysis; conditions: dose 0.2-1 µM; summary of the method: as §1
[20] = biological target: Tyrosine-protein kinase BAZ1B (Homo sapiens) (UniProt Q9UIG0); test: Binding affinity to biotinylated BAZ1B (unknown origin) expressed in Escherichia coli at 0.2 to 1 uM by Biolayer Interferometric analysis; conditions: dose 0.2-1 µM; summary of the method: as §1
[21] = biological target: Bromodomain-containing protein 1 (Homo sapiens) (UniProt O95696); test: Binding affinity to biotinylated BRD1 (unknown origin) expressed in Escherichia coli at 0.2 to 1 uM by Biolayer Interferometric analysis; conditions: dose 0.2-1 µM; summary of the method: as §1

Chain of Histone acetyltransferase p300 (Homo sapiens) (Q09472 whole entry): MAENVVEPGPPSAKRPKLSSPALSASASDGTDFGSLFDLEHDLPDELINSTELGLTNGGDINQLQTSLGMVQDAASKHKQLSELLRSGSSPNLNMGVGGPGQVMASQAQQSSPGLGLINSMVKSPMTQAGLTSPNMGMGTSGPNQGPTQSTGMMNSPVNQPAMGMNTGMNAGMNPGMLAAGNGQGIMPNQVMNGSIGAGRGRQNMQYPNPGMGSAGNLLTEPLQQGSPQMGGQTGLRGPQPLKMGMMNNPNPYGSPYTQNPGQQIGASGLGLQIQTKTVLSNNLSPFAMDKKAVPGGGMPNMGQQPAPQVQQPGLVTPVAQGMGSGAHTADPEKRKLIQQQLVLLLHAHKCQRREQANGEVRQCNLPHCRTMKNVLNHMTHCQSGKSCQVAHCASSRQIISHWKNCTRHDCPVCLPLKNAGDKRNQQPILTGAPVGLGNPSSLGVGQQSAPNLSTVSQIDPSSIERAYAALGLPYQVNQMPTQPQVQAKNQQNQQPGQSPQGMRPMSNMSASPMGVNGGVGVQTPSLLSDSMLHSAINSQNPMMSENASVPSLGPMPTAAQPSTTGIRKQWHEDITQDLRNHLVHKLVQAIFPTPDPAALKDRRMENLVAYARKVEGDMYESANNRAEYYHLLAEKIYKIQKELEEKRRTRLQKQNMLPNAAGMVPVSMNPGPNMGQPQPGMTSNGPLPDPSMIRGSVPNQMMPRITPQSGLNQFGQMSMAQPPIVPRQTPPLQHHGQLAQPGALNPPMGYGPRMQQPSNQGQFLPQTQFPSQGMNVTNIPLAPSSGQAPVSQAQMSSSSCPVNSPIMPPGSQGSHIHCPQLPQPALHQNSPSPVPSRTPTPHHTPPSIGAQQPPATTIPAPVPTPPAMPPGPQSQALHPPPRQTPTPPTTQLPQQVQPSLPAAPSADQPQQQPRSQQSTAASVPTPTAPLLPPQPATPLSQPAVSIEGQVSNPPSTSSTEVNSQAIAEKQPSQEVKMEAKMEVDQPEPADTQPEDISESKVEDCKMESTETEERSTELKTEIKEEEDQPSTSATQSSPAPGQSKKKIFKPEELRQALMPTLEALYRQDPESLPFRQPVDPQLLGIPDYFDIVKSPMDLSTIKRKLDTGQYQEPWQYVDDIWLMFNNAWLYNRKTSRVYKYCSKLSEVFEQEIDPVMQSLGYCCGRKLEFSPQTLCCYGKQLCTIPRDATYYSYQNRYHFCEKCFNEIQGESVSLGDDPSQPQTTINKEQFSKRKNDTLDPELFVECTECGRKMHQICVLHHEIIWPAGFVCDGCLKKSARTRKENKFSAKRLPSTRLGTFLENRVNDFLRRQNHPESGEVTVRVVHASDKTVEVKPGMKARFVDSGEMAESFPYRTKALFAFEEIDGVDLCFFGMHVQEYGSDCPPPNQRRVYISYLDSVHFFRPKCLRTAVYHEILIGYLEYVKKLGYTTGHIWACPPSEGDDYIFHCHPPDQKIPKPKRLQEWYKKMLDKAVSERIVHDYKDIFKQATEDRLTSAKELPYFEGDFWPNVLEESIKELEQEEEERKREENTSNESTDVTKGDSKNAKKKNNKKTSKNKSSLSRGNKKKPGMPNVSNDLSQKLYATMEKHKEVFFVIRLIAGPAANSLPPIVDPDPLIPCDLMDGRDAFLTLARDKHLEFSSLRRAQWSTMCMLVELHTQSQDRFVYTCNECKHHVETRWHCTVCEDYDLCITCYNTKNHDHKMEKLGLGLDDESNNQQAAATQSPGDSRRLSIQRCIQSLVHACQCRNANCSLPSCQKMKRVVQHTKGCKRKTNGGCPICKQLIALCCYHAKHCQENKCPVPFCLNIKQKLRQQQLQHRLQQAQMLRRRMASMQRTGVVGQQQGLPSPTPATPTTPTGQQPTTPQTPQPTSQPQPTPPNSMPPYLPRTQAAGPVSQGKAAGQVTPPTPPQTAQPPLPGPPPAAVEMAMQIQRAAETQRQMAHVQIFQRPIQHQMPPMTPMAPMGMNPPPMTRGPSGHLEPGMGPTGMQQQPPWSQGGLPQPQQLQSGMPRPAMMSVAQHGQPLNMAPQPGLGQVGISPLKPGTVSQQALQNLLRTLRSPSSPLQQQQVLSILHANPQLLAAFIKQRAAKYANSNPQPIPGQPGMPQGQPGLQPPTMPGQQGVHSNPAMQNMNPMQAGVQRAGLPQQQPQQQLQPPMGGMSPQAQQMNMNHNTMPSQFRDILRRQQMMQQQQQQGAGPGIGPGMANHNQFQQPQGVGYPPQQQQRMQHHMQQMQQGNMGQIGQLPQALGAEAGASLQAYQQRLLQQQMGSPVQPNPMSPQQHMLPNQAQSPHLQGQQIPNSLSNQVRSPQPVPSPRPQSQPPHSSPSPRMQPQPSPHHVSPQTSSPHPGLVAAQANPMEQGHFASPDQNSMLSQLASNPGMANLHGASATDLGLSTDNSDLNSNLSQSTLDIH
Chain of Transcription intermediary factor 1-beta (Homo sapiens) (Q13263 whole entry): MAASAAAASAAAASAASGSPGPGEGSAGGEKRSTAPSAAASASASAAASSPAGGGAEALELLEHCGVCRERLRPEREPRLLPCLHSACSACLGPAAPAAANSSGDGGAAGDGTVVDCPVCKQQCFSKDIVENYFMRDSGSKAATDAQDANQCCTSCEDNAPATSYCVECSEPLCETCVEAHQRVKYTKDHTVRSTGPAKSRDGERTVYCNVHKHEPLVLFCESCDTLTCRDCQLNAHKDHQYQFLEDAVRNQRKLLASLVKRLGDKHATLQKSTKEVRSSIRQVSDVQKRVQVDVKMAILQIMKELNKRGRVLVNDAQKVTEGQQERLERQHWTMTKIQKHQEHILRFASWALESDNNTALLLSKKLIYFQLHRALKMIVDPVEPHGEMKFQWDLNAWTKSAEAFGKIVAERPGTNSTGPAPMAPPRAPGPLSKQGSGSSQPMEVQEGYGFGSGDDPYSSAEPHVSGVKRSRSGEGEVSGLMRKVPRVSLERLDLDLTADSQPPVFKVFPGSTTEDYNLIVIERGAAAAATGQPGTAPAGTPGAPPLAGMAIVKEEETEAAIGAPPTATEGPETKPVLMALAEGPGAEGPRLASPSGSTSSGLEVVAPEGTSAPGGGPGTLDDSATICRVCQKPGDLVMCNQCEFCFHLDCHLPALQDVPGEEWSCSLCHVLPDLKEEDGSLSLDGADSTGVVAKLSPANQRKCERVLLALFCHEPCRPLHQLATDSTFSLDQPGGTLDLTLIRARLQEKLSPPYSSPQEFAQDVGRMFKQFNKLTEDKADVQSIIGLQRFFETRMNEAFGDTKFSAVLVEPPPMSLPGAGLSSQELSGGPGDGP
Chain of Bromodomain-containing protein 7 (Homo sapiens) (Q9NPI1 whole entry): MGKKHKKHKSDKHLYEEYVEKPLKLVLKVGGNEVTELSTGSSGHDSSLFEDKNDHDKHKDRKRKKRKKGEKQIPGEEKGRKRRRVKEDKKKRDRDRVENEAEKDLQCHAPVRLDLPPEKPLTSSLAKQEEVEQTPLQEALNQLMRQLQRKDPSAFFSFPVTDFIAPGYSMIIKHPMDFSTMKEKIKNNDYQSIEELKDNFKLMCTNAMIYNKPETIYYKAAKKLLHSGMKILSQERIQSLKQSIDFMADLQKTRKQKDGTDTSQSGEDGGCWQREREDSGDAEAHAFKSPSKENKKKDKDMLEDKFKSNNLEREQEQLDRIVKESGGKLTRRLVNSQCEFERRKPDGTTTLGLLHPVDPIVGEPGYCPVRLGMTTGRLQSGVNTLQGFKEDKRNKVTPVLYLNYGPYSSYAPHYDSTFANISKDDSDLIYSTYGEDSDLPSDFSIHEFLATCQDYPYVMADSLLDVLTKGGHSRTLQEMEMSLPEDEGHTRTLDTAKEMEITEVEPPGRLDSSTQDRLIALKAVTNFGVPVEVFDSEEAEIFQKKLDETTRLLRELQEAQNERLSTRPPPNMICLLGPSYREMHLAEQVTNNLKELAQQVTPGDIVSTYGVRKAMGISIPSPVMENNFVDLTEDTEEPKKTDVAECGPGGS
Chain of Histone acetyltransferase KAT2A (Homo sapiens) (Q92830 2-837 limits assumed): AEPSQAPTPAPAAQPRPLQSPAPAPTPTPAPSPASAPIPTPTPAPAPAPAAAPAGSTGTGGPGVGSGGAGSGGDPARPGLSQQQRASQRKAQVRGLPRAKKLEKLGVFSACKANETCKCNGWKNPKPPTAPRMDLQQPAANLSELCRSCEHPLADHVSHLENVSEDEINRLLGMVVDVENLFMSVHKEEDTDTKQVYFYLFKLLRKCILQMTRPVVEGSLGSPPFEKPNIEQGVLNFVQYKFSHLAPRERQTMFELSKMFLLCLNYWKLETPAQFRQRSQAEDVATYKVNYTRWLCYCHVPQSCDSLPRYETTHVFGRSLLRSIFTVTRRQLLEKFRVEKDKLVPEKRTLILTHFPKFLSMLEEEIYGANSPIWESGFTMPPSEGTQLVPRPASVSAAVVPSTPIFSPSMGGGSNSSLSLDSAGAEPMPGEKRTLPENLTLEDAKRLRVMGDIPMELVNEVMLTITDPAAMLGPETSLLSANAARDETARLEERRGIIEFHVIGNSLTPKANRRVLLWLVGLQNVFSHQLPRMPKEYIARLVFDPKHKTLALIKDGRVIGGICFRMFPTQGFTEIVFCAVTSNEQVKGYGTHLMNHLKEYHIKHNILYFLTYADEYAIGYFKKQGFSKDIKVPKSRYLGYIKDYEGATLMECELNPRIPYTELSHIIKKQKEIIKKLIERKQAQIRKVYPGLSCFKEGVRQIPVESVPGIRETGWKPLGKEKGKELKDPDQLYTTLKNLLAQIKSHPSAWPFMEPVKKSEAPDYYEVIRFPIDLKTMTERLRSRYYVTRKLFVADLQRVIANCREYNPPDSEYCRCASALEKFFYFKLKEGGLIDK

Q: Which Activity [1] does the source give for `CCCOc1ccn2c(C(C)=O)cc(-c3cccc(OC)c3)c2c1` here?
A: inactive

Q: What about the Activity [2] of the same compound?
A: inactive

Q: And the Activity [3]?
A: inactive

Q: And the Activity [4]?
A: inactive

Q: What about the Activity [5] of the same compound?
A: inactive

Q: What about the Activity [6] of the same compound?
A: inactive

Q: What about the Activity [7] of the same compound?
A: inactive

Q: And the Activity [8]?
A: inactive

Q: And the Kd [9]?
A: 15.8 µM

Q: What about the Activity [10] of the same compound?
A: inactive

Q: And the Activity [11]?
A: inactive

Q: What about the Activity [12] of the same compound?
A: inactive

Q: And the Activity [13]?
A: inactive

Q: And the Activity [14]?
A: inactive

Q: What about the Activity [15] of the same compound?
A: inactive

Q: What about the Activity [16] of the same compound?
A: inactive

Q: What about the Activity [17] of the same compound?
A: inactive

Q: What about the Activity [18] of the same compound?
A: inactive

Q: What about the Activity [19] of the same compound?
A: inactive

Q: And the Activity [20]?
A: inactive

Q: What about the Activity [21] of the same compound?
A: inactive
